Experimental data reported in ChEMBL document CHEMBL1133538, “7-Deazaadenines bearing polar substituents: structure-activity relationships of new A(1) and A(3) adenosine receptor antagonists” (J Med Chem, 2000).
Converted amounts (≈) assume the structure as drawn.

What was measured:
[1] = Solubility determined in […]-hydrochloride buffer at pH 7.4; assay type: physicochemical; settings: in the assay text read “50 mM” for “50 nM”
Outline: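 10 mM DMSO solution diluted 1:100 into 50 mM TRIS-HCl pH 7.4 (1% DMSO), shaken overnight at room temperature to equilibrium, centrifuged at 1000g, supernatant filtered through cotton. Dilutions analysed by HPLC with UV detection, concentration from calibration curves.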

Adenosine receptor A1 = biological target: T1, Adenosine receptor A1 (Rattus norvegicus, UniProt P25099); experiment: Tested for its binding affinity at adenosine A1 receptor in rat brain cortical membrane preparations using [3H]CCPA as a radioligand; assay type: cell membranes
T1 sequence (P25099 whole entry): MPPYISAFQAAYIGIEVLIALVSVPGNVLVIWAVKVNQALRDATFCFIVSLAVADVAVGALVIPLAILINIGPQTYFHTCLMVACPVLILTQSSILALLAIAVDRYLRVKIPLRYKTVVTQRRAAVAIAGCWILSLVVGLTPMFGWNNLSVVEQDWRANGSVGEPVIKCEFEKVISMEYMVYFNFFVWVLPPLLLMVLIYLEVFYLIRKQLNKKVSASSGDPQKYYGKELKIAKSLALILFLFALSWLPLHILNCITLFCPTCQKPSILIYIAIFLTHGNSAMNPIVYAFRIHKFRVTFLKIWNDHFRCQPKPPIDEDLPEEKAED
Outline: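 Rat brain cortical membranes, A1 agonist radioligand [3H]CCPA at 0.5 nM. Compounds dissolved in DMSO, diluted into aqueous buffer, tested at 5-7 concentrations in triplicate, at least three separate experiments.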

[2] = biological target: Adenosine receptor A2a (Rattus norvegicus) (UniProt P30543); experiment: Binding affinity against adenosine A2A receptor in rat striatal membrane preparations using [3H]CGS-21680 at 1 uM; assay type: cell membranes; settings: Striatum
Outline: (§1)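 Rat striatal membranes, A2A-selective agonist [3H]CGS21680 at 5 nM. Compounds dissolved in DMSO, diluted into aqueous buffer. Value given as percent inhibition of radioligand binding at the single stated concentration.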

[3] = biological target: T2, Adenosine receptor A1 (Rattus norvegicus) (UniProt P25099); experiment: Ratio between solubility and Ki for A1 adenosine receptor
T2 sequence (whole entry): T1 sequence (P25099 whole entry)

Adenosine receptor A2a [4] = biological target: T3, Adenosine receptor A2a (Rattus norvegicus, UniProt P30543); experiment: Binding affinity at adenosine A2A receptor in rat striatal membrane preparations using [3H]CGS-21680 at a 30 uM; assay type: cell membranes, Striatum
[5] = biological target: Adenosine receptor A2a (Rattus norvegicus) (UniProt P30543); experiment: Binding affinity against adenosine A2A receptor in rat striatal membrane preparations using [3H]CGS-21680 at 30 uM; assay type: cell membranes; settings: Striatum; outline: as §1
[6] = biological target: T2, Adenosine receptor A1 (Rattus norvegicus); experiment: Binding affinity against adenosine A1 receptor in rat brain cortical membrane preparations using [3H]CCPA at 30 uM; assay type: cell membranes
Outline: (§2)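 Rat brain cortical membranes with [3H]CCPA (0.5 nM) as A1 radioligand. Compounds from DMSO stock diluted into aqueous buffer. Value given as percent inhibition of specific radioligand binding at the single stated concentration.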

[7] = biological target: Adenosine receptor A2a (Rattus norvegicus) (UniProt P30543); experiment: (§3) Binding affinity against adenosine A2A receptor in rat striatal membrane preparations using [3H]CGS-21680 at 10 uM; assay type: cell membranes; settings: Striatum; outline: as §1
[8] = biological target: Adenosine receptor A2a (Rattus norvegicus) (UniProt P30543); experiment: Binding affinity against adenosine A2A receptor in rat striatal membrane preparations using [3H]CGS-21680 at 3 uM; assay type: cell membranes; settings: Striatum; outline: as §1
[9] = biological target: T2, Adenosine receptor A1 (Rattus norvegicus); experiment: Binding affinity against adenosine A1 receptor in rat brain cortical membrane preparations using [3H]CCPA; assay type: cell membranes; settings: concentration not given here
Outline: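 Rat brain cortical membranes, A1 agonist radioligand [3H]CCPA at 0.5 nM. Compounds dissolved in DMSO, diluted into aqueous buffer, tested at 5-7 concentrations in triplicate, at least three separate experiments. IC50 from nonlinear curve fitting, converted to Ki with Cheng-Prusoff using KD 0.2 nM.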

[10] = biological target: Adenosine receptor A2a (Rattus norvegicus) (UniProt P30543); experiment: Binding affinity against adenosine A2A receptor in rat striatal membrane preparations at 30 uM; assay type: cell membranes; settings: Striatum; outline: as §1
[11] = biological target: Adenosine receptor A2a (Rattus norvegicus) (UniProt P30543); experiment: Binding affinity against adenosine A2A receptor in rat striatal membrane preparations at 10 uM; assay type: cell membranes; settings: Striatum; outline: as §1
[12] = biological target: T2, Adenosine receptor A1 (Rattus norvegicus); experiment: Binding affinity against adenosine A1 receptor in rat brain cortical membrane preparations using [3H]CCPA at 100 uM; assay type: cell membranes; outline: as §2
Adenosine receptor A2a [13] = biological target: T3, Adenosine receptor A2a; experiment: as §3; assay type: cell membranes, Striatum
[14] = biological target: Adenosine receptor A1 (Homo sapiens) (UniProt P30542); experiment: Binding affinity against adenosine A1 receptor expressed in CHO cells using [3H]CCPA
Sequence of Adenosine receptor A1 (Homo sapiens) (P30542 whole entry, looked up): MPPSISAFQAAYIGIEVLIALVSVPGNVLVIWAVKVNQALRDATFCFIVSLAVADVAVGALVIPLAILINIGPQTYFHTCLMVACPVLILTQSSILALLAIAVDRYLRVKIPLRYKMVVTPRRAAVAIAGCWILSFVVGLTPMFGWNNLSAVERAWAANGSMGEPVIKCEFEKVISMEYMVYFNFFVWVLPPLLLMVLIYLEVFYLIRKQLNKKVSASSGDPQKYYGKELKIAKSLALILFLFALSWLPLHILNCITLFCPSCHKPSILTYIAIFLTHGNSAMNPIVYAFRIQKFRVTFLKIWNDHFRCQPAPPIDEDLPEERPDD

T3 sequence (P30543 whole entry): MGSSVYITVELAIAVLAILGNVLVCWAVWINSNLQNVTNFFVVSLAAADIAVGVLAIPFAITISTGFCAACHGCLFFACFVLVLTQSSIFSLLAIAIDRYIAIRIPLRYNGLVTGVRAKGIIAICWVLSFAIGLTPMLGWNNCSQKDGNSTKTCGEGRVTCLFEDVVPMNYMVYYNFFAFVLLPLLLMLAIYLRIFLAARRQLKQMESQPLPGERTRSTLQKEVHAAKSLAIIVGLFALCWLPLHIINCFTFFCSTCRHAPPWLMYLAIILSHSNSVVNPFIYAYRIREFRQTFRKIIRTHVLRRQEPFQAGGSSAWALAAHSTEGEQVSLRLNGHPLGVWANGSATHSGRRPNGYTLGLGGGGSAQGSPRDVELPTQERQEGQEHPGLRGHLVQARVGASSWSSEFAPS
Sequence of Adenosine receptor A2a (Rattus norvegicus) (P30543 whole entry): as above

Compound | Ki (Adenosine receptor A1) | inhibition [5] | other results
C[C@@H](c1ccccc1)n1c2ccccc2c2c(N)nc(-c3ccccn3)nc21 | 0.54 µM | – | solubility [1]: 5 µM (≈ 1.83 µg/mL); inhibition [2]: 6%; Ratio [3]: 9
Cc1c(C)n([C@H](C)c2ccccc2)c2nc(-c3cccs3)nc(N)c12 | 0.019 µM | – | Ki (Adenosine receptor A2a [4]): 5.4 µM
COc1ccccc1-c1nc(N)c2c(C)c(C)n([C@H](C)c3ccccc3)c2n1 | – | 14% | inhibition [6]: 38%
Cc1c(C)n([C@H](C)c2ccccc2)c2nc(-c3ccccc3O)nc(N)c12 | 0.24 µM | 46% | –
Cc1nc2nc(-c3ccccc3)[nH]c(N[C@H](C)c3ccccc3)c-2c1C | – | – | inhibition [7]: 23%
Cc1c(C)n([C@H](C)c2ccccc2)c2nc(-c3ccccc3)nc(NCCN)c12 | 3.58 µM | 2% | solubility [1]: 24.2 µM (≈ 9.33 µg/mL); Ratio [3]: 7
C[C@H](c1ccccc1)n1c2ccccc2c2c(N)nc(-c3cccs3)nc21 | 0.036 µM | – | inhibition [8]: 32%
C[C@@H](c1ccccc1)n1c2c(c3c(N)nc(-c4ccncc4)nc31)CCCC2 | – | – | inhibition [9]: 8%; inhibition [10]: 2%
Nc1nc(-c2ccncc2)nc2c1c1c(n2-c2ccccc2)CCCC1 | 0.6 µM | – | inhibition [11]: 28%
C[C@@H](c1ccccc1)n1c2c(c3c(N)nc(-c4ccccn4)nc31)CCCC2 | 12.5 µM | – | inhibition [10]: 38%
Cc1c(C)n([C@H](C)c2ccccc2)c2nc(-c3cccnc3)nc(N)c12 | – | 3% | inhibition [12]: 35%
Cc1[nH]c2nc(C(C)c3ccccc3)nc(N)c2c1C (stereo unspecified) | 6.84 µM | – | inhibition [7]: 10%
Cc1c(C)n([C@H](C)c2ccccc2)c2nc(-c3cnccn3)nc(N)c12 | 0.56 µM | – | Ki (Adenosine receptor A2a [4]): 6.6 µM
Cc1c(C)n([C@H](C)c2ccccc2)c2nc(-c3ccccc3)nc(NC3CCCC3)c12 | – | 19% | inhibition [6]: 41%
Cc1c(C)n([C@H](C)c2ccccc2)c2nc(-c3ccccc3)nc(N)c12 | – | – | Ki (Adenosine receptor A2a [13]): 3.71 µM
Cc1c(C)n([C@H](C)c2ccccc2)c2nc(-c3ccco3)nc(N)c12 | 0.016 µM | – | Ki (Adenosine receptor A2a [4]): 0.49 µM
CCC(CO)Nc1nc(-c2ccccc2)nc2c1c(C)c(C)n2C1CCCC1 (stereo unspecified) | 1.24 µM | 22% | solubility [1]: 13.2 µM (≈ 5 µg/mL); Ratio [3]: 11
Cc1c(C)n([C@H](C)c2ccccc2)c2nc(-c3ccccn3)nc(N)c12 | 2.1 µM | 43% | –
Cc1c(C)n([C@H](C)c2ccccc2)c2nc(C(C)c3ccccc3)nc(N)c12 (stereo partly specified) | – | 38% | inhibition [6]: 33%
C[C@H](c1ccccc1)n1c2ccccc2c2c(N)nc(-c3ccncc3)nc21 | 0.021 µM | – | solubility [1]: 3 µM (≈ 1.1 µg/mL); Ki (Adenosine receptor A2a [13]): 1.85 µM; Ratio [3]: 142
Nc1nc(-c2cccnc2)nc2c1c1c(n2-c2ccccc2)CCCC1 | – | 44% | –
C[C@H](c1ccccc1)n1c2ccccc2c2c(N)nc(-c3cccnc3)nc21 | 0.092 µM | – | inhibition [7]: 47%
Nc1nc(-c2ccccn2)nc2c1c1c(n2-c2ccccc2)CCCC1 | 8.9 µM | 42% | –
Cc1c(C)n([C@H](C)c2ccccc2)c2nc(-c3cc[n+]([O-])cc3)nc(N)c12 | 0.49 µM | – | Ki (Adenosine receptor A2a [4]): 5.9 µM
Cc1c(C)n([C@H](C)c2ccccc2)c2nc(-c3ccccc3)nc(N[C@@H](C)c3ccccc3)c12 | 18.3 µM | 26% | –
C[C@H](c1ccccc1)n1c2c(c3c(N)nc(-c4cccnc4)nc31)CCCC2 | 1.3 µM | – | inhibition [10]: 46%
CCC(CO)Nc1nc(-c2ccc(Cl)cc2)nc2c1c(C)c(C)n2[C@H](C)c1ccccc1 (stereo partly specified) | 2.6 µM | 36% | solubility [1]: 11.2 µM (≈ 5.03 µg/mL); Ratio [3]: 4
C[C@H](c1ccccc1)n1c2c(c3c(N)nc(-c4cc[n+]([O-])cc4)nc31)CCCC2 | 1.85 µM | – | inhibition [10]: 50%
Cc1c(C)n([C@H](C)c2ccccc2)c2nc(-c3ccncc3)nc(N)c12 | 0.046 µM | – | Ki (Adenosine receptor A2a [4]): 1.3 µM; Ki [14]: 0.0088 µM
